From ChEMBL document CHEMBL1799933, “Discovery of a selective allosteric M1 receptor modulator with suitable development properties based on a quinolizidinone carboxylic acid scaffold” (J Med Chem, 2011) come the findings set out here.

Calls of active or inactive are those of the source. The calls are words filed in the database; no cut-off is given here.

Data set [1] in a line: Ratio of drug level in cerebrospinal fluid to fraction unbound level in plasma of Sprague-Dawley rat at 10 mg/kg, po. The format is ADME, organism-based. Also noted: dose 10 mg/kg, route oral. The settings on record: in vivo.
In data set [2] the target is T1, Muscarinic acetylcholine receptor M2 (Homo sapiens) (UniProt P08172).
T1 sequence (whole entry): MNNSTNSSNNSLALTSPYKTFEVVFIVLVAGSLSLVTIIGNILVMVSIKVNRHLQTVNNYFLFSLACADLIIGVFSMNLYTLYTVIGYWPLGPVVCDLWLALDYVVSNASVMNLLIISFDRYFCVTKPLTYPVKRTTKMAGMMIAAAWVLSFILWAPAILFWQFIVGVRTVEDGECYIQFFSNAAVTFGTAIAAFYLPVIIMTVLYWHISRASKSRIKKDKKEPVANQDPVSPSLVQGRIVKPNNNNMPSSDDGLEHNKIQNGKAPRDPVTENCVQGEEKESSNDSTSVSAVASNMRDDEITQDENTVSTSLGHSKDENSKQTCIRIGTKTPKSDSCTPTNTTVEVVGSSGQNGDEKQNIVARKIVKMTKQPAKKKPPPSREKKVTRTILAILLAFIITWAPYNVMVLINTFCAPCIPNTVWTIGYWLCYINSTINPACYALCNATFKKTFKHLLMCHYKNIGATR
Kind of data set: Agonist activity at human muscarinic M2 receptor expressed in CHONFAT cells assessed as increase in acetylcholine-induced calcium mobilization at 10 uM preincubated for 4 mins measured after 1 hr by FLIPR assay. In kind it is functional, cell-based. A digest of the protocol:
(§1)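 CHO-NFAT cells expressing the named muscarinic receptor (human M1–M4; rhesus, dog or rat M1 in CHO-K1) were plated at 25,000 cells/well and grown overnight at 37 °C, 6% CO2. Cells were loaded with 1 μM Fluo-4AM for 1 h, washed, and preincubated 4 min with serially diluted compound (final DMSO 0.67%). They were then stimulated 4 min with an EC20 of ACh, and Ca2+ flux was read by FLIPR384.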
For orientation: A change in cytosolic calcium serves as a functional read-out for many receptors and channels.

In data set [3] the target is T2, Muscarinic acetylcholine receptor M1 (Homo sapiens) (UniProt P11229).
T2 sequence (whole entry): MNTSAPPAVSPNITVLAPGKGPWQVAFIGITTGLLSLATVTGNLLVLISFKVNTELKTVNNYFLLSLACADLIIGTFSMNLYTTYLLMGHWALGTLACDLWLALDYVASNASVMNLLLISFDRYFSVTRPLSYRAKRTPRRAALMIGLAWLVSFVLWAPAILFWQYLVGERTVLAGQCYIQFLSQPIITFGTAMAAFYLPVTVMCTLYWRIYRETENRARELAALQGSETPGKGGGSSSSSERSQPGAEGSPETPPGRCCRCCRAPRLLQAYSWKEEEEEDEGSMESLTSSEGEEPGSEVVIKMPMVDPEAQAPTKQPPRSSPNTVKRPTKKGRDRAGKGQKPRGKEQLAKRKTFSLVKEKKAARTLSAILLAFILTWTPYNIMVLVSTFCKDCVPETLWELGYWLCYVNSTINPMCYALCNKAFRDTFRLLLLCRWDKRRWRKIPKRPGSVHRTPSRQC
Kind of data set: Agonist activity at human muscarinic M1 receptor expressed in CHONFAT cells assessed as increase in calcium mobilization at 10 uM preincubated for 4 mins measured after 1 hr by FLIPR assay. The format is functional, cell-based.

The next data set has as its system Plasma. The data set is described as follows: Drug level in Sprague-Dawley rat plasma at 10 mg/kg, po. In kind it is ADME, organism-based. Also noted: dose 10 mg/kg, route oral. As to conditions: in vivo. The procedure, abridged:
(§2)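 Rats dosed orally at 10 mpk. Plasma, brain and CSF sampled at 2 h and concentrations determined by bioanalysis.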

Data set [4] relates to Mus musculus. Kind of data set: Antiamnesic activity against scopolamine-induced dementia in B6SJL mouse assessed as increase in freezing behavior at 30 mg/kg, ip after 24 hrs. In kind it is functional, organism-based. Also noted: dose 30 mg/kg. The procedure, abridged: (§3)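 Male B6SJL mice, 10 weeks old and naive (n = 12–16/group), were given compound IP in 5% beta-cyclodextrin and/or scopolamine 0.3 mg/kg in 0.9% saline 30 min before training. Training was 2 tone (3 kHz, 85 dB, 30 s)–footshock (0.5 mA, 1 s) pairings 2 min apart. Freezing in the same chamber was video-scored 24 h later.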

Data set [5] is described as follows: Agonist activity at dog muscarinic M1 receptor expressed in CHOK1 cells assessed as potentiation of acetylcholine-induced calcium mobilization preincubated for 4 mins measured after 1 hr by FLIPR assay. The format is functional, Canis lupus familiaris, CHO-K1. The procedure, abridged: as §1
Data set [6] is described as follows: Ratio of drug level in brain to plasma of Sprague-Dawley rat at 10 mg/kg, po. The format is ADME, organism-based. As to conditions: read-out: BPR. Also noted: dose 10 mg/kg, route oral. A digest of the protocol: as §2
Data set [7] in a line: Clearance in dog at 3 mg/kg, po and 1 mg/kg, iv. The settings on record: in vivo. The format is ADME, organism-based, Canis lupus familiaris. The procedure, abridged:
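Dog PK, n = 2 animals. Given orally at 3 mg/kg and intravenously at 1 mg/kg. Interanimal variability under 20% for all values.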

A short description of data set [8]: Clearance in rhesus monkey. The format is ADME, organism-based, Macaca mulatta. As to conditions: in vivo.
For the next data set, the system named is Cerebrospinal fluid. Kind of data set: Drug level in Sprague-Dawley rat cerebrospinal fluid at 10 mg/kg, po. In kind it is ADME, organism-based. Also noted: dose 10 mg/kg, route oral. As to conditions: in vivo, read-out: Drug uptake. A digest of the protocol:
as §2

The nature of data set [9]: Lipophilicity, log P of the compound. The format is physicochemical. As to conditions: octanol/water.
For data set [10], the system named is Mus musculus. The data set is described as follows: Antiamnesic activity against scopolamine-induced dementia in ip dosed B6SJL mouse assessed as increase in freezing behavior after 24 hrs. In kind it is functional, organism-based. The procedure, abridged: as §3
The subject of the next data set is Brain. The data set is described as follows: Drug level Sprague-Dawley rat brain at 10 mg/kg, po. The format is ADME, organism-based. Also noted: dose 10 mg/kg, route oral. As to conditions: in vivo, read-out: Drug uptake. The procedure, abridged:
as §2

The nature of data set [11]: Plasma protein binding in human serum by equilibrium dialysis method. In kind it is ADME, cell-free. As to conditions: read-out: PPB (converted). The procedure, abridged:
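Protein binding measured by equilibrium dialysis against rat or human serum.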
In general terms: In equilibrium dialysis only unbound substance equilibrates across the membrane.

Data set [12] concerns Mus musculus. Kind of data set: Antiamnesic activity against scopolamine-induced dementia in ip dosed B6SJL mouse assessed as increase in freezing behavior at 3 uM plasma concentration. In kind it is functional, organism-based.
Data set [13] is described as follows: Half life in rhesus monkey. As to conditions: in vivo. The format is ADME, organism-based, Macaca mulatta.
Data set [14] is described as follows: Metabolic stability in monkey NADPH-fortified hepatic microsomes assessed as oxidative metabolism. In kind it is ADME, Macaca mulatta, Liver. The settings on record: rhesus monkey. A digest of the protocol: (§4)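 Compound incubated with NADPH-fortified hepatic microsomes from rat, dog, monkey or human. Oxidative metabolism monitored.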
A short description of data set [15]: Metabolic stability in rat NADPH-fortified hepatic microsomes assessed as oxidative metabolism. In kind it is ADME, Liver. The procedure, abridged:
as §4

In data set [16] the target is T2, Muscarinic acetylcholine receptor M1 (Homo sapiens). The data set is described as follows: Positive allosteric modulation of human muscarinic M1 receptor expressed in CHONFAT cells assessed as potentiation of acetylcholine-induced calcium mobilization at 0.1 uM preincubated for 4 mins measured after 1 hr by FLIPR assay relative to control. The format is functional, cell-based. A digest of the protocol: (§5)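 CHO-NFAT cells expressing human M1, 25,000 cells/well, grown overnight at 37 °C, 6% CO2. Washed in HBSS with 20 mM Hepes, 2.5 mM probenecid, 0.1% BSA, then loaded with 1 μM Fluo-4AM for 1 h at 37 °C. Compound preincubated 4 min (final DMSO 0.67%), then serially diluted ACh added for 4 min. Ca2+ flux read by FLIPR384; fold leftward shift of the ACh dose-response curve.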

A short description of data set [17]: Metabolic stability in dog NADPH-fortified hepatic microsomes assessed as oxidative metabolism. In kind it is ADME, Canis lupus familiaris, Liver. A digest of the protocol: as §4
Data set [18] has as its target T2, Muscarinic acetylcholine receptor M1 (Homo sapiens). Kind of data set: Positive allosteric modulation of human muscarinic M1 receptor expressed in CHONFAT cells assessed as potentiation of acetylcholine-induced calcium mobilization at 1 uM preincubated for 4 mins measured after 1 hr by FLIPR assay relative to control. In kind it is functional, cell-based. The procedure, abridged: as §5

Broadly, the logP is a log measure of how a compound divides between an organic and an aqueous phase. As a reminder, the half-life is the time in which the quantity being followed falls by half. In the case of `N#CC1(c2ccccn2)CCN(Cc2cc(C(=O)O)c(=O)n3ccccc23)CC1` [MSD-M1PAM], the Ratio in data set [1] came out at 0.3. The result in data set [2] was inactive. The outcome (in [3]; in the data set on Mus musculus [4]; with Mus musculus [12]) was Active. Moreover, the concentration was 1480 nM in the data set with Plasma, 135 nM with Cerebrospinal fluid and 306 nM in the data set with Brain. For the same molecule, the IP in data set [5] worked out at 100 nM. The Kp in data set [6] worked out at 0.23. For the same molecule, the clearance in data set [7] worked out at 7.4 mL/min/kg; in data set [8] it was 17 mL/min/kg. The molecule further yielded a logP in data set [9] of 0.15. Besides, in the data set on Mus musculus [10], the Activity result is “Dose-dependent effect”. Besides, the fraction unbound in data set [11] is 0.291. Also, the half-life in data set [13] is 3.6 h. The Stability entry in data set [14], in data set [15] and in data set [17] was “Stable” each time. Also, the fold change (FC) was 3 in [16] and 146 in data set [18].
